From ChEMBL document CHEMBL1151705, “Novel azalides derived from 16-membered macrolides. Part II: Isolation of the linear 9-formylcarboxylic acid and its sequential macrocyclization with an amino alcohol or an azidoamine” (2008)
Converted amounts (≈) assume the structure as drawn.

Columns and labels:
Assay type in all cases: functional
Streptococcus pneumoniae [1] = test: Antimicrobial activity against Streptococcus pneumoniae 8 expressing inducible ermB after 20 hrs by agar dilution method
Outline: (§1)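 Streptococci, H. influenzae and M. catarrhalis were precultured on blood agar plates. Suspensions of about 10⁶ CFU/ml were inoculated onto sensitivity disk agar supplemented with 5% horse blood and incubated at 37 °C for 20 h. MIC was read as the lowest drug concentration with no visible growth.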

Streptococcus pneumoniae [2] = test: Antimicrobial activity against Streptococcus pneumoniae 9 expressing mefA after 20 hrs by agar dilution method; conditions: Streptococcus pneumoniae, 20 h; read-out: MIC; outline: as §1
Streptococcus pneumoniae [3] = test: Antimicrobial activity against Streptococcus pneumoniae 10 expressing mefA after 20 hrs by agar dilution method; conditions: Streptococcus pneumoniae, 20 h; read-out: MIC; outline: as §1
Streptococcus pyogenes [4] = test: Antimicrobial activity against drug-susceptible Streptococcus pyogenes 1 after 20 hrs by agar dilution method; conditions: Streptococcus pyogenes, 20 h; read-out: MIC; outline: as §1
Streptococcus pyogenes [5] = test: Antimicrobial activity against Streptococcus pyogenes 2 constitutively expressing ermB after 20 hrs by agar dilution method; outline: as §1
Streptococcus pyogenes [6] = test: Antimicrobial activity against Streptococcus pyogenes 3 expressing mefA after 20 hrs by agar dilution method; conditions: Streptococcus pyogenes, 20 h; read-out: MIC; outline: as §1
Moraxella catarrhalis [7] = test: Antimicrobial activity against drug-susceptible Moraxella catarrhalis 1 after 20 hrs by agar dilution method; conditions: Moraxella catarrhalis, 20 h; read-out: MIC; outline: as §1
Moraxella catarrhalis [8] = test: Antimicrobial activity against drug-susceptible Moraxella catarrhalis 2 after 20 hrs by agar dilution method; conditions: Moraxella catarrhalis, 20 h; read-out: MIC; outline: as §1
Haemophilus influenzae [9] = test: Antimicrobial activity against drug-susceptible Haemophilus influenzae 1 after 20 hrs by agar dilution method; conditions: Haemophilus influenzae, 20 h; read-out: MIC; outline: as §1
Haemophilus influenzae [10] = test: Antimicrobial activity against drug-susceptible Haemophilus influenzae 2 after 20 hrs by agar dilution method; conditions: Haemophilus influenzae, 20 h; read-out: MIC; outline: as §1
Haemophilus influenzae [11] = test: Antimicrobial activity against drug-susceptible Haemophilus influenzae 3 after 20 hrs by agar dilution method; conditions: Haemophilus influenzae, 20 h; read-out: MIC; outline: as §1
Haemophilus influenzae [12] = test: Antimicrobial activity against drug-susceptible Haemophilus influenzae 4 after 20 hrs by agar dilution method; conditions: Haemophilus influenzae, 20 h; read-out: MIC; outline: as §1
Staphylococcus aureus [13] = test: Antimicrobial activity against drug-susceptible Staphylococcus aureus 209P JC-1 after 20 hrs by agar dilution method; conditions: Staphylococcus aureus, 209P, 20 h; read-out: MIC
Outline: (§2)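 Agar dilution MIC. S. aureus seed culture was grown in sensitivity test broth. Cell suspension (about 10⁶ CFU/ml) was inoculated onto sensitivity disk agar with 5% horse blood and incubated at 37 °C for 20 h. MIC was the lowest drug concentration that prevented visible growth.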

Staphylococcus aureus [14] = test: Antimicrobial activity against drug-susceptible Staphylococcus aureus 2 after 20 hrs by agar dilution method; conditions: Staphylococcus aureus, 20 h; read-out: MIC; outline: as §2
Staphylococcus aureus [15] = test: Antimicrobial activity against drug-susceptible Staphylococcus aureus 3 after 20 hrs by agar dilution method; conditions: Staphylococcus aureus, 20 h; read-out: MIC; outline: as §2
Staphylococcus aureus [16] = test: Antimicrobial activity against Staphylococcus aureus 4 constitutively expressing ermA after 20 hrs by agar dilution method; outline: as §2
Staphylococcus aureus [17] = test: Antimicrobial activity against Staphylococcus aureus 5 expressing inducible ermB after 20 hrs by agar dilution method; conditions: Staphylococcus aureus, 20 h; read-out: MIC; outline: as §2
Streptococcus pneumoniae [18] = test: Antimicrobial activity against drug-susceptible Streptococcus pneumoniae DP1 Type1 after 20 hrs by agar dilution method; outline: as §1
Streptococcus pneumoniae [19] = test: Antimicrobial activity against drug-susceptible Streptococcus pneumoniae 2 after 20 hrs by agar dilution method; conditions: Streptococcus pneumoniae, 20 h; read-out: MIC; outline: as §1
Streptococcus pneumoniae [20] = test: Antimicrobial activity against Streptococcus pneumoniae 5 constitutively expressing ermB/mefA after 20 hrs by agar dilution method; conditions: Streptococcus pneumoniae, 20 h; read-out: MIC; outline: as §1
Streptococcus pneumoniae [21] = test: Antimicrobial activity against Streptococcus pneumoniae 6 constitutively expressing ermB after 20 hrs by agar dilution method; conditions: Streptococcus pneumoniae, 20 h; read-out: MIC; outline: as §1
Streptococcus pneumoniae [22] = test: Antimicrobial activity against Streptococcus pneumoniae 7 expressing inducible ermB after 20 hrs by agar dilution method; outline: as §1
Staphylococcus aureus [23] = test: Antimicrobial activity against Staphylococcus aureus 6 expressing inducible ermB after 20 hrs by agar dilution method; outline: as §2
[24] = Streptococcus pneumoniae, 20 h, read-out: MIC

Row | SMILES | MIC (Streptococcus pneumoniae [1]; [24]) | MIC (Streptococcus pneumoniae [2]) | MIC (Streptococcus pneumoniae [3]) | MIC (Streptococcus pyogenes [4]) | MIC (Streptococcus pyogenes [5]) | MIC (Streptococcus pyogenes [6]) | MIC (Moraxella catarrhalis [7]) | MIC (Moraxella catarrhalis [8]) | MIC (Haemophilus influenzae [9]) | MIC (Haemophilus influenzae [10]) | MIC (Haemophilus influenzae [11]) | MIC (Haemophilus influenzae [12]) | MIC (Staphylococcus aureus [13]) | MIC (Staphylococcus aureus [14]) | MIC (Staphylococcus aureus [15]) | MIC (Staphylococcus aureus [16]) | MIC (Staphylococcus aureus [17]) | MIC (Streptococcus pneumoniae [19]) | MIC (Streptococcus pneumoniae [20]) | MIC (Staphylococcus aureus [23]) | further results
1 | CCOC(=O)[C@H]1[C@H](C)O[C@@H](O[C@H]2[C@H](N(C)C)[C@@H](O)[C@H](O[C@H]3[C@@H](CC=O)C[C@@H](C)[C@@H](O)CN(CCCCc4ccccc4)CC[C@@H](C)OC(=O)C[C@@H](OC(=O)CC)[C@@H]3OC)O[C@@H]2C)C[C@@]1(C)OC(C)=O | 8 µg/mL (≈ 8.17 µM) | 0.06 µg/mL (≈ 0.0613 µM) | 0.06 µg/mL (≈ 0.0613 µM) | 0.06 µg/mL (≈ 0.0613 µM) | > 128 µg/mL | 0.13 µg/mL (≈ 0.133 µM) | 0.13 µg/mL (≈ 0.133 µM) | 0.25 µg/mL (≈ 0.255 µM) | 32 µg/mL (≈ 32.7 µM) | 1 µg/mL (≈ 1.02 µM) | 4 µg/mL (≈ 4.08 µM) | 8 µg/mL (≈ 8.17 µM) | 0.13 µg/mL (≈ 0.133 µM) | 0.5 µg/mL (≈ 0.511 µM) | 0.25 µg/mL (≈ 0.255 µM) | > 128 µg/mL | 0.5 µg/mL (≈ 0.511 µM) | 0.13 µg/mL (≈ 0.133 µM) | 128 µg/mL (≈ 131 µM) | 0.5 µg/mL (≈ 0.511 µM) | MIC (Streptococcus pneumoniae [18]; [24]): 0.06 µg/mL (≈ 0.0613 µM); MIC (Streptococcus pneumoniae [21]): > 128 µg/mL; MIC (Streptococcus pneumoniae [22]; [24]): 8 µg/mL (≈ 8.17 µM)
2 | CCOC(=O)[C@H]1[C@H](C)O[C@@H](O[C@H]2[C@H](N(C)C)[C@@H](O)[C@H](O[C@H]3[C@@H](CC=O)C[C@@H](C)[C@@H](O)CN(CCCCc4ccccc4)CCCOC(=O)C[C@@H](OC(=O)CC)[C@@H]3OC)O[C@@H]2C)C[C@@]1(C)OC(C)=O | 16 µg/mL (≈ 16.6 µM) | 0.25 µg/mL (≈ 0.259 µM) | 0.13 µg/mL (≈ 0.135 µM) | 0.06 µg/mL (≈ 0.0622 µM) | > 128 µg/mL | 0.13 µg/mL (≈ 0.135 µM) | 0.13 µg/mL (≈ 0.135 µM) | 0.25 µg/mL (≈ 0.259 µM) | 16 µg/mL (≈ 16.6 µM) | 1 µg/mL (≈ 1.04 µM) | 4 µg/mL (≈ 4.14 µM) | 8 µg/mL (≈ 8.29 µM) | 0.25 µg/mL (≈ 0.259 µM) | 1 µg/mL (≈ 1.04 µM) | 0.25 µg/mL (≈ 0.259 µM) | > 128 µg/mL | 0.25 µg/mL (≈ 0.259 µM) | 0.13 µg/mL (≈ 0.135 µM) | > 128 µg/mL | 0.5 µg/mL (≈ 0.518 µM) | MIC (Streptococcus pneumoniae [18]; [24]): 0.13 µg/mL (≈ 0.135 µM); MIC (Streptococcus pneumoniae [22]; [24]): 4 µg/mL (≈ 4.14 µM)
3 | CCOC(=O)[C@H]1[C@H](C)O[C@@H](O[C@H]2[C@H](N(C)C)[C@@H](O)[C@H](O[C@H]3[C@@H](CC=O)C[C@@H](C)[C@@H](O)CN(CCCCc4ccccc4)CCC(C)NC(=O)C[C@@H](OC(=O)CC)[C@@H]3OC)O[C@@H]2C)C[C@@]1(C)OC(C)=O (stereo in doubt; form 1) | – | 0.25 µg/mL (≈ 0.256 µM) | 0.25 µg/mL (≈ 0.256 µM) | 0.06 µg/mL (≈ 0.0613 µM) | > 128 µg/mL | 0.25 µg/mL (≈ 0.256 µM) | 0.13 µg/mL (≈ 0.133 µM) | 0.13 µg/mL (≈ 0.133 µM) | 16 µg/mL (≈ 16.4 µM) | 1 µg/mL (≈ 1.02 µM) | 4 µg/mL (≈ 4.09 µM) | 4 µg/mL (≈ 4.09 µM) | 0.25 µg/mL (≈ 0.256 µM) | 1 µg/mL (≈ 1.02 µM) | 0.25 µg/mL (≈ 0.256 µM) | > 128 µg/mL | 0.25 µg/mL (≈ 0.256 µM) | 0.13 µg/mL (≈ 0.133 µM) | > 128 µg/mL | 0.5 µg/mL (≈ 0.511 µM) | MIC (Streptococcus pneumoniae [1]): 128 µg/mL (≈ 131 µM); MIC (Streptococcus pneumoniae [18]): 0.06 µg/mL (≈ 0.0613 µM); MIC (Streptococcus pneumoniae [21]): > 128 µg/mL; MIC (Streptococcus pneumoniae [22]): 128 µg/mL (≈ 131 µM)

Now from value to molecule, other results behind:

Row | MIC (Streptococcus pneumoniae [1]; [24]) | MIC (Streptococcus pneumoniae [2]) | MIC (Streptococcus pneumoniae [3]) | MIC (Streptococcus pyogenes [4]) | MIC (Streptococcus pyogenes [5]) | MIC (Streptococcus pyogenes [6]) | MIC (Moraxella catarrhalis [7]) | MIC (Moraxella catarrhalis [8]) | MIC (Haemophilus influenzae [9]) | MIC (Haemophilus influenzae [10]) | MIC (Haemophilus influenzae [11]) | MIC (Haemophilus influenzae [12]) | MIC (Staphylococcus aureus [13]) | MIC (Staphylococcus aureus [14]) | MIC (Staphylococcus aureus [15]) | MIC (Staphylococcus aureus [16]) | MIC (Staphylococcus aureus [17]) | MIC (Streptococcus pneumoniae [19]) | MIC (Streptococcus pneumoniae [20]) | MIC (Staphylococcus aureus [23]) | SMILES | further results
4 | > 128 µg/mL | 2 µg/mL (≈ 1.99 µM) | 2 µg/mL (≈ 1.99 µM) | 2 µg/mL (≈ 1.99 µM) | > 128 µg/mL | 4 µg/mL (≈ 3.97 µM) | 8 µg/mL (≈ 7.94 µM) | > 128 µg/mL | > 128 µg/mL | > 128 µg/mL | > 128 µg/mL | > 128 µg/mL | 4 µg/mL (≈ 3.97 µM) | > 128 µg/mL | 4 µg/mL (≈ 3.97 µM) | > 128 µg/mL | 4 µg/mL (≈ 3.97 µM) | 2 µg/mL (≈ 1.99 µM) | > 128 µg/mL | 8 µg/mL (≈ 7.94 µM) | CCOC(=O)[C@H]1[C@H](C)O[C@@H](O[C@H]2[C@H](N(C)C)[C@@H](O)[C@H](O[C@H]3[C@@H](CC=O)C[C@@H](C)[C@@H](OC(C)=O)CN(CCCCc4ccccc4)C[C@@H](C)OC(=O)C[C@@H](OC(=O)CC)[C@@H]3OC)O[C@@H]2C)C[C@@]1(C)OC(C)=O | MIC (Streptococcus pneumoniae [18]; [24]): 1 µg/mL (≈ 0.993 µM); MIC (Streptococcus pneumoniae [21]): > 128 µg/mL; MIC (Streptococcus pneumoniae [22]; [24]): > 128 µg/mL
5 | > 128 µg/mL | 1 µg/mL (≈ 1.01 µM) | 0.5 µg/mL (≈ 0.504 µM) | 0.5 µg/mL (≈ 0.504 µM) | > 128 µg/mL | 1 µg/mL (≈ 1.01 µM) | 0.5 µg/mL (≈ 0.504 µM) | 1 µg/mL (≈ 1.01 µM) | > 128 µg/mL | 2 µg/mL (≈ 2.02 µM) | 8 µg/mL (≈ 8.06 µM) | 8 µg/mL (≈ 8.06 µM) | 0.5 µg/mL (≈ 0.504 µM) | 2 µg/mL (≈ 2.02 µM) | 1 µg/mL (≈ 1.01 µM) | > 128 µg/mL | 1 µg/mL (≈ 1.01 µM) | 0.5 µg/mL (≈ 0.504 µM) | > 128 µg/mL | 2 µg/mL (≈ 2.02 µM) | CCOC(=O)[C@H]1[C@H](C)O[C@@H](O[C@H]2[C@H](N(C)C)[C@@H](O)[C@H](O[C@H]3[C@@H](CC=O)C[C@@H](C)[C@@H](OC(C)=O)CN(CCCCc4ccccc4)CCNC(=O)C[C@@H](OC(=O)CC)[C@@H]3OC)O[C@@H]2C)C[C@@]1(C)OC(C)=O | MIC (Streptococcus pneumoniae [18]; [24]): 0.5 µg/mL (≈ 0.504 µM); MIC (Streptococcus pneumoniae [21]): > 128 µg/mL; MIC (Streptococcus pneumoniae [22]; [24]): > 128 µg/mL
